The list is not random: actives were taken first. Their share in the collection is about 3.3%.
HTR2A ag – agonists of mouse serotonin 5-HT2A receptor (HTR2A); P35363; 360,000 tested, 0.66% active; activation, % at 7.6 µM; CHO-K1 mHTR2A beta-arrestin complementation, luminescence; percent of 30 µM serotonin response; AID 624169;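 active means activation above a run cutoff, the mean activation of all tested compounds plus 3 SD, cut at about 14% in these data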
sPLA2-III inh – Blocks human group III sPLA2 activity; Q9NZ20; QFRET BODIPY PC-A2 liposome hydrolysis, fluorescence; inhibition, % at 12.2 µM; 370,000 tested, 0.56% active; AID 743126;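 active means inhibition above mean plus 3 SD of compounds lying within the high and low control bounds, cut at about 19% in these data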
Arr AP2 block – human beta-arrestin and AP2 interaction inhibition; inhibition, % at 10 µM; 340,000 tested, 0.31% active; FITC-arrestin peptide / GST-AP2 beads, flow cytometry; AP2 beta2 appendage carries R879A mutation;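 active means inhibition above a set limit, near 3 SD of compounds lacking own fluorescence, cut at about 54% in these data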
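Material – GST-tagged AP2 beta2-adaptin appendage (R879A) on 4 µm glutathione beads · Probe or stimulus – fluorescein-tagged arrestin peptide at 50 nM final · Timing – 12 min plus 1 h, RT · Detection – bead flow cytometry, FITC channel · Read-out basis – inhibition as reduced fluorescein signal on beads, percent · Medium – PBS plus Tween 20 (0.05%) and BSA (0.1%)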
Lipid droplet – modulators of hepatic lipid droplet formation; inhibition, % at 6.5 µM; AID 1656; AML12 mouse hepatocytes, oleate lipid droplets, BODIPY imaging; 240,000 tested, 0.4% active;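 active means lipid droplet intensity inhibited by at least 50%, with more than 500 cells counted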
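material = mouse AML12 hepatocyte cell line, fixed after treatment | also added = 100 µM oleic acid challenge | doses = compound at 6.5 µM only | schedule = overnight exposure | technique = Image-based BODIPY and DAPI two-channel analysis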
M18AAP inhibitor – blocks P. falciparum M18 aspartyl aminopeptidase; 290,000 tested, 1.2% active; recombinant PfM18AAP, H-Glu-NHMec fluorogenic cleavage; inhibition, % at 7.35 µM;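 active means inhibition above the campaign mean inhibition over all tested compounds plus 3 SD, cut at about 28% in these data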
NRP1-CendR mod – alters CendR peptide binding to human NRP-1 | inhibition, % at 25 µM | O14786 | FAM-RPARPAR peptide binding to NRP-1, fluorescence polarization | 360,000 tested, 0.85% active;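 active means inhibition or corrected inhibition above about 18%, plus a signal ratio from 0.5 to 1.5, limit read from the data, passing the limit was not always enough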
OPRM1 ag – counter-screen for mouse HTR2A agonists: human mu opioid receptor agonists. shares compounds with HTR2A ag. U2OS OPRM1 beta-arrestin PathHunter, luminescence; DMSO 0%, DAMGO 9.3 µM 100%. activation, % at 9.3 µM. 2,300 tested, 5.3% active;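 active means mean activation above the mean of DMSO-only wells plus 3 SD, cut at about 0.5% in these data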
Target sequence (P35372 whole entry, looked up): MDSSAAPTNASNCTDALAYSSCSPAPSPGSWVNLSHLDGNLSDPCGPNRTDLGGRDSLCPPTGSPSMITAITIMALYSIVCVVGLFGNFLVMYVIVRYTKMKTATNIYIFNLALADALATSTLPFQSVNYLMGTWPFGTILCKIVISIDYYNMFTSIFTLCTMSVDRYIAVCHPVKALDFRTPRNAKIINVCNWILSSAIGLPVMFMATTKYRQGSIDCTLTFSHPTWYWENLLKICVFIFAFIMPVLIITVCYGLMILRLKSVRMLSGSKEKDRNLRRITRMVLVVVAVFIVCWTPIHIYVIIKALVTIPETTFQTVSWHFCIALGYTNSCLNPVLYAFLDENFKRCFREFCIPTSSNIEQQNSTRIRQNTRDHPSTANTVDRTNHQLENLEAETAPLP
m5-HT2A ag conf – mouse HTR2A agonism confirmed; 2,300 tested, 19% active; activation, % at 7.6 µM; AID 624381; shares compounds with HTR2A ag; CHO-K1 PathHunter beta-arrestin recruitment, luminescence; DMSO 0%, 30 µM serotonin 100%;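 active means mean activation across triplicates above the hit threshold derived in the original primary screen, cut at about 15% in these data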
Of the large screens only hits and unclear results are named; the others gave an inactive call (follow-up assays come after a bar, where shown).

C#CCn1c(-c2cccs2)nc2ccccc21	HTR2A ag 22.3 | OPRM1 ag inactive | m5-HT2A ag conf inactive
Cc1cc(C(O)c2ncc(-c3ccc(Oc4ccccc4)cc3)[nH]2)ccc1F (configuration not stated)	HTR2A ag 21 (no result: Arr AP2 block, Lipid droplet, M18AAP inhibitor) | OPRM1 ag inactive | m5-HT2A ag conf inactive
Cc1ccsc1C(=O)OCC(=O)NCC1CCCO1 (configuration not stated)	HTR2A ag 18.4 (no result: Lipid droplet) | OPRM1 ag inactive | m5-HT2A ag conf inactive
O=C(NC(=S)NC1CCCCCCCCCCC1)c1cccnc1	HTR2A ag 17.0 (no result: Lipid droplet) | OPRM1 ag inactive | m5-HT2A ag conf inactive
CCCn1c(N)cc(=O)n(CCC)c1=O	HTR2A ag 16 | OPRM1 ag inactive | m5-HT2A ag conf inactive
CCOC(=O)C(C(=O)OCC)C1N=C(N)N=C2Oc3ccccc3N21 (configuration not stated)	HTR2A ag 14.8 | OPRM1 ag inactive | m5-HT2A ag conf inactive
COC(=O)[C@H](CC(C)C)NC(=O)CC[C@H]1O[C@@H](n2ccc(=O)[nH]c2=O)[C@H](O)[C@@H]1O	none (no result: Arr AP2 block, Lipid droplet, M18AAP inhibitor)
CC(O)/C=C/c1ccc2ccccc2n1 (configuration not stated)	HTR2A ag 18.9 | OPRM1 ag inactive | m5-HT2A ag conf inactive
CCCc1cc(=O)[nH]c(SCC(=O)N2c3ccccc3CC2C)n1 (configuration not stated)	HTR2A ag 14 (no result: Lipid droplet, M18AAP inhibitor) | OPRM1 ag inactive | m5-HT2A ag conf inactive
CCCOC(=O)C(C)Sc1n[nH]c(=O)[nH]c1=O (configuration not stated)	HTR2A ag 14 | OPRM1 ag inactive | m5-HT2A ag conf inactive
Cc1ccnc(SCCn2c(N3CCOCC3)nc3c2c(=O)[nH]c(=O)n3C)n1	none (no result: Lipid droplet)
O=C(Nc1cccc(F)c1)C1CCCN1C(=O)OCc1ccccc1 (configuration not stated)	none
O=C(O)C1CCCCC1C(=O)NCCc1cccc(Cl)c1 (configuration not stated)	HTR2A ag 34.6 | OPRM1 ag inactive | m5-HT2A ag conf inactive
Cc1c(NC(=O)c2cccc(NC(=O)COc3ccc(C#N)cc3)c2)c(=O)n(-c2ccccc2)n1C	none (no result: Lipid droplet, M18AAP inhibitor)
Cc1nc2ccc([N+](=O)[O-])cc2s1	none
COc1ccc(COCC(O)CN2CCc3ccccc3C2)cc1OC (configuration not stated)	HTR2A ag 21 | OPRM1 ag inactive | m5-HT2A ag conf inactive
C=CCN1CCc2nc(N)sc2CC1	HTR2A ag 50.0 | OPRM1 ag inactive | m5-HT2A ag conf 151.1
Nc1[nH]c(C(=O)c2ccccc2)c(-c2ccccc2Br)c1C(=O)c1cccs1	none (no result: HTR2A ag, Arr AP2 block, Lipid droplet, M18AAP inhibitor, NRP1-CendR mod)
Cc1cccc(OCC(O)CN2CCN(c3ccccn3)CC2)c1C (configuration not stated)	HTR2A ag 18.9 | OPRM1 ag inactive | m5-HT2A ag conf 40.2
COc1ccc(OC)c(CN2C(=O)CSCC2(C)c2nnnn2C2CCCC2)c1 (configuration not stated)	none (no result: HTR2A ag, Arr AP2 block, Lipid droplet, M18AAP inhibitor, NRP1-CendR mod)
Cc1ccc(S(=O)(=O)Nc2ccc3c(c2)CC(=O)N([C@H](C)CO)C[C@@H](C)[C@H](CN(C)Cc2ccc(-c4ccccc4)cc2)O3)cc1	HTR2A ag 19 (no result: sPLA2-III inh, Lipid droplet, M18AAP inhibitor) | OPRM1 ag inactive | m5-HT2A ag conf 18
CSCC[C@H]1COC[C@@H](Cc2ccccc2)N1c1ccccc1	none (no result: Arr AP2 block, Lipid droplet, M18AAP inhibitor)
O=C(c1ccccc1)C(Nc1cccc([N+](=O)[O-])c1)c1ccccc1 (configuration not stated)	none (no result: Lipid droplet, M18AAP inhibitor)
NC(=O)CC(NC(=O)c1ccccc1)c1ccc(NC2CCCCC2)c([N+](=O)[O-])c1 (configuration not stated)	none (no result: M18AAP inhibitor)
C=CCNc1ncnc2c1cnn2-c1ccc(C)cc1C	none
COC(=O)C1(C(=O)OC)C[C@H](/C=C/c2ccccc2)N(Cc2ccccc2OC)[C@@H]1c1ccc(F)cc1	none (no result: Arr AP2 block, Lipid droplet, M18AAP inhibitor)
CN(CC(=O)NCc1ccco1)CC(=O)Nc1cc(S(C)(=O)=O)ccc1Cl	none (no result: Lipid droplet, M18AAP inhibitor)
COc1ccc(C(=O)OCC(=O)c2ccc3c(c2)NC(=O)CO3)cc1S(=O)(=O)N1CCOCC1	none (no result: Lipid droplet, M18AAP inhibitor)
COC(=O)[C@]12C[C@H](CC(=O)NCc3cccs3)C(=O)N(Cc3cccc4ccccc34)C1=C[C@H](C1CCCC1)O[C@@H]2C	none (no result: HTR2A ag, Arr AP2 block, Lipid droplet, M18AAP inhibitor, NRP1-CendR mod)
CCCc1nc2ccc(C)cn2c1Cc1ccc(C)cc1	none (no result: Arr AP2 block, Lipid droplet, M18AAP inhibitor)
O=C(Cc1ccccc1)NNC1CC(=O)N(c2ccccc2)C1=O (configuration not stated)	none
C[C@@H]1CN([C@@H](C)CO)C(=O)Cc2cc(NS(=O)(=O)c3ccccc3)ccc2O[C@H]1CN(C)Cc1ccncc1	none (no result: Lipid droplet, M18AAP inhibitor)
Brc1ccc2ncnc(Nc3cccc4ccccc34)c2c1	none (no result: Lipid droplet)
CCN1CCN(C(=O)c2c(-c3ccccc3)noc2C)CC1	HTR2A ag 16.7 | OPRM1 ag inactive | m5-HT2A ag conf inactive
N#Cc1ccsc1NC(=O)C1CCN(C(=O)c2ccc(Cl)cc2)CC1	none (no result: Lipid droplet, M18AAP inhibitor)
CC(C)(C)c1cc(NC(=O)Nc2ccc(Br)cc2Cl)no1	none
CCOC(=O)N1CCN(C/C(C)=C/c2ccccc2)CC1	HTR2A ag 17.9 (no result: Lipid droplet) | OPRM1 ag inactive | m5-HT2A ag conf 56.8
CCc1nc(SCC(=O)c2ccc3c(c2)OCCO3)c2ccccc2n1	none
Cc1cc(Cl)cc(C)c1OCCNCc1ccccc1	HTR2A ag 21.4 | OPRM1 ag inactive | m5-HT2A ag conf inactive
Cc1c(C(=O)NCc2ccc(C#N)cc2)sc(=O)n1Cc1ccccn1	none (no result: Arr AP2 block, Lipid droplet, M18AAP inhibitor)
O=C(CN1C(=O)c2ccccc2S1(=O)=O)NCCSCc1ccccc1Cl	none
N#Cc1ccc(NC(=O)OC2CC3CC2[C@H]2CCCCN2C3)cc1 (some centres not stated)	none (no result: HTR2A ag, Arr AP2 block, Lipid droplet, M18AAP inhibitor, NRP1-CendR mod)
C#CCN1C(=O)[C@]2(OCCC=C[C@H]2C)c2cc(OC)ccc21	none (no result: HTR2A ag, Arr AP2 block, Lipid droplet, M18AAP inhibitor, NRP1-CendR mod)
CC12CC3CC(C)(C1)CC(C(O)CN1CCOCC1)(C3)C2 (configuration not stated)	HTR2A ag 16 | OPRM1 ag inactive | m5-HT2A ag conf inactive
